This is an account of results in article PMC9826235 (Chembiochem, 2022).

The experiment has as its system monoclonal anti-HpTGEKP antibody. The class given is binding, mouse. The following applies: gas phase complex dissociation; for TambΔSmg# / ΔGm0g# / ΔHm0g#: neutral and resting complex, Tamb 298 K, two measurement series except 02; for ΔHm0g# (approximate values in running text): text rounding of Table 3. The gist of the method: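 Test phospho-hexapeptides and monoclonal antibody, each in 200 mM ammonium acetate, were mixed at a 3:1 peptide:antibody molar ratio. The mixtures were nano-electrosprayed, and multiply charged immune complex ions underwent gas phase dissociation; an unphosphorylated hexapeptide served as control. Data were duplicate series (mean, SD), fitted with a Boltzmann sigmoid. Enthalpies came from Arrhenius and Gibbs-Helmholtz plots taken at 1/Tamb.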

Regarding HpTGERP [compound 02], the “TambΔSmg#” value was -15.74 kcal/mol, the “ΔGm0g#” value was “+64.79 kJ/mol” and the “ΔHm0g#” value is -0.261 kcal/mol.
Turning to HpTREKP [compound 10], the “TambΔSmg#” value was -15.43 kcal/mol, the “ΔGm0g#” value is recorded as “+64.83 kJ/mol”, the “ΔHm0g#” value is reported as “+0.28 kJ/mol” and the “ΔHm0g# (approximate values in running text)” value was “~+1.8 kJ/mol”.
On to HpTGEKP [compound 01], for which the “TambΔSmg#” value was -15.8 kcal/mol, the “ΔGm0g#” value is recorded as “+64.75 kJ/mol” and the “ΔHm0g#” value is -0.33 kcal/mol.
In the case of HpTGEKL [compound 07], the “TambΔSmg#” value is -15.82 kcal/mol, the “ΔGm0g#” value is recorded as “+64.69 kJ/mol” and the “ΔHm0g#” value is -0.363 kcal/mol.
Take HpTEEKP [compound 09]: the “TambΔSmg#” value is -15.93 kcal/mol, the “ΔGm0g#” value was “+64.64 kJ/mol”, the “ΔHm0g#” value is -0.485 kcal/mol and the “ΔHm0g# (approximate values in running text)” value is given as “approx. −2.0 kJ/mol”.
Turning to HpSGERP [compound 06], the “TambΔSmg#” value is -15.87 kcal/mol, the “ΔGm0g#” value is reported as “+64.65 kJ/mol” and the “ΔHm0g#” value is -0.418 kcal/mol.
As for HpTGKKP [compound 05], the “TambΔSmg#” value is -15.06 kcal/mol, the “ΔGm0g#” value is listed as “+64.84 kJ/mol”, the “ΔHm0g#” value was “+1.81 kJ/mol” and the “ΔHm0g# (approximate values in running text)” value is “approx. +0.3 kJ/mol”.
